# Measurements taken from BindingDB's records for doi:10.1021/jm9504767 (Freie Universität Berlin, 1996).
# Biological target: Histamine H3 receptor (Rattus norvegicus, UniProt Q9QYN8)
# Test: In vitro antagonistic activity tested against Histamine H3 receptor on synaptosomes from rat cerebral cortex
# How it was run: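 Preloaded 30 min with L-[3H]histidine (0.4 µM) at 37 °C in modified Krebs-Ringer. Washed, resuspended in 2 mM K+ medium, then depolarized 2 min with 2 or 30 mM K+ (final). […] Stopped by rapid centrifugation; liquid scintillation. Ki by Cheng-Prusoff; mean ± SEM, ≥3 determinations.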
# Sequence of Histamine H3 receptor (Q9QYN8 whole entry): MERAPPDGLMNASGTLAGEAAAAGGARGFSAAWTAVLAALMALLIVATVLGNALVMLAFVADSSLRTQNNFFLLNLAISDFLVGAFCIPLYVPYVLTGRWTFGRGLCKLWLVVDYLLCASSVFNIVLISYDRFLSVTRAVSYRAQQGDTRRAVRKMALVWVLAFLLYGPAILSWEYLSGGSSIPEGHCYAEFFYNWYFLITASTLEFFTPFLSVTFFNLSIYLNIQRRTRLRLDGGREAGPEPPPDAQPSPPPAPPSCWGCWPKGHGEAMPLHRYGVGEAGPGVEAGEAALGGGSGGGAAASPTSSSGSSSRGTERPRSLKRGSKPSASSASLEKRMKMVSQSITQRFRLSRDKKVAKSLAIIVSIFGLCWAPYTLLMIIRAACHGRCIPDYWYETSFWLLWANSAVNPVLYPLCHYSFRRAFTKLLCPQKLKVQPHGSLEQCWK
row,SMILES,Ki [µM]
1,COc1ccc(CCC(=O)OCCCc2cnc[nH]2)cc1I [3-(3-Iodo-4-methoxy-phenyl)-propionic acid 3-(1H-imidazol-4-yl)-propyl ester],0.251
2,O=C(CCc1ccc(I)cc1)OCCCc1cnc[nH]1 [3-(4-Iodo-phenyl)-propionic acid 3-(1H-imidazol-4-yl)-propyl ester],0.05
3,Cc1ccc(C(=O)OCCCc2cnc[nH]2)cc1I [3-Iodo-4-methyl-benzoic acid 3-(1H-imidazol-4-yl)-propyl ester],0.0316
4,"Nc1c(I)cc(C(=O)OCCCc2cnc[nH]2)cc1I [4-Amino-3,5-diiodo-benzoic acid 3-(1H-imidazol-4-yl)-propyl ester]",0.158
5,Ic1cccc(COCCCc2cnc[nH]2)c1 [4-[3-(3-Iodo-benzyloxy)-propyl]-1H-imidazole],0.00631
6,Ic1cccc(OCCCc2cnc[nH]2)c1 [4-[3-(3-Iodo-phenoxy)-propyl]-1H-imidazole],0.016
7,Brc1ccc(COCCCc2cnc[nH]2)cc1 [4-[3-(4-Bromo-benzyloxy)-propyl]-1H-imidazole],0.0126
8,Ic1ccc(OCCCc2cnc[nH]2)cc1 [4-[3-(4-Iodo-phenoxy)-propyl]-1H-imidazole],0.0199
9,Ic1ccc(CCCOCCCc2cnc[nH]2)cc1 [4-{3-[3-(4-Iodo-phenyl)-propoxy]-propyl}-1H-imidazole],0.0316
